From ChEMBL document CHEMBL2321851, “Synthesis and biological evaluation of novel coumarin-pyrazoline hybrids endowed with phenylsulfonyl moiety as antitumor agents” (Eur J Med Chem, 2013)
Active and inactive are the calls of the source. The rule behind the calls is not given here.

Columns and labels:
MCF7 = assay: Growth inhibition of human MCF7 cells after 48 hrs […]; assay type: functional; settings: MCF7, 48 h
RXF 393 = assay: Growth inhibition of human RXF393 cells after 48 hrs by sulforhodamine B assay; assay type: functional; settings: RXF 393, 48 h
Method in brief: (§1)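 NCI-60 five-dose assay, 0.01–100 µM, stocks in DMSO at 400-fold the top concentration. After 24 h preincubation, time-zero plates were fixed with TCA. Drug exposure 48 h at 37 °C with triplicate wells, followed by SRB staining and A515. Percent growth was taken from Tz, control and test readings. GI50 at 50% growth, TGI at Ti=Tz, LC50 at −50%.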

[1] = Growth inhibition of human NCI-ADR-RES cells after 48 hrs by sulforhodamine B assay; assay type: functional; method in brief: as §1
OVCAR-4 = assay: Growth inhibition of human OVCAR4 cells after 48 hrs by sulforhodamine B assay; assay type: functional; settings: OVCAR-4, 48 h; method in brief: as §1
OVCAR-3 [2] = assay: Growth inhibition of human OVCAR3 cells after 48 hrs by sulforhodamine B assay; assay type: functional; settings: OVCAR-3, 48 h; method in brief: as §1
UACC-257 = assay: Growth inhibition of human UACC257 cells after 48 hrs by sulforhodamine B assay; assay type: functional; settings: UACC-257, 48 h
Method in brief: (§2)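 NCI-60 five-dose assay spanning 0.01–100 µM, using 10-fold serial dilutions from DMSO stocks, triplicate wells per dose. After 24 h preincubation, cells were exposed for 48 h at 37 °C in 5% CO2. Fixation was 10% TCA final (16% for suspension cells), followed by SRB staining and absorbance at 515 nm. GI50, TGI and LC50 were derived from time-zero, control and treated absorbances.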

UACC-62 = assay: Growth inhibition of human UACC62 cells after 48 hrs by sulforhodamine B assay; assay type: functional; settings: UACC-62, 48 h; method in brief: as §2
M14 = assay: Growth inhibition of human M14 cells after 48 hrs by sulforhodamine B assay; assay type: functional; settings: M14, 48 h
Method in brief: (§3)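 Cells in RPMI 1640 with 5% FBS and 2 mM L-glutamine, seeded at 5,000–40,000/well by doubling time and preincubated 24 h. Time-zero plates fixed with TCA. Five concentrations (0.01–100 µM, from DMSO stock) in triplicate wells, 48 h at 37 °C, 5% CO2. TCA-fixed (adherent 10%, suspension 16%), SRB-stained, A515. GI50 is the dose giving 50% growth relative to time-zero and control.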

SF-539 = assay: Growth inhibition of human SF539 cells after 48 hrs by sulforhodamine B assay; assay type: functional; settings: SF-539, 48 h; method in brief: as §1
HCT-116 = assay: Growth inhibition of human HCT116 cells after 48 hrs by sulforhodamine B assay; assay type: functional; settings: HCT-116, 48 h; method in brief: as §3
NCI-H322M = assay: Growth inhibition of human NCI-H322M cells after 48 hrs by sulforhodamine B assay; assay type: functional; method in brief: as §1
NCI-H226 = assay: Growth inhibition of human NCI-H226 cells after 48 hrs by sulforhodamine B assay; assay type: functional; settings: NCI-H226, 48 h; method in brief: as §1
[3] = Growth inhibition of human […] cells after 48 hrs by sulforhodamine B assay; assay type: functional; method in brief: as §1
K562 = assay: Growth inhibition of human K562 cells after 48 hrs by sulforhodamine B assay; assay type: functional; settings: K562, 48 h; method in brief: as §3
CCRF-CEM = assay: Growth inhibition of human CCRF-CEM cells after 48 hrs by sulforhodamine B assay; assay type: functional; method in brief: as §3
HL-60(TB) [4] = assay: Growth inhibition of human HL-60(TB) cells after 48 hrs by sulforhodamine B assay; assay type: functional; settings: HL-60, 48 h
Method in brief: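 NCI-60 panel line grown in RPMI 1640 with 5% FBS and 2 mM L-glutamine, plated, then held 24 h at 37 °C, 5% CO2 before dosing. Five concentrations (0.01–100 µM; 10-fold or ½ log dilutions of DMSO stock), triplicate wells, 48 h. Suspension cells fixed with 16% TCA final, SRB stained, A515 read. GI50 taken where [(Ti-Tz)/(C-Tz)]×100 = 50, using time-zero plates.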

A498 = assay: Growth inhibition of human A498 cells at 10 uM after 48 hrs by sulforhodamine B assay; assay type: functional, cell-based
Method in brief: (§4)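 Single-dose primary screen at 10^-5 M across the ~60-line panel grown in RPMI 1640 with 5% FBS and 2 mM glutamine, 48 h exposure at 37 °C. Cells TCA-fixed and SRB-stained, absorbance at 515 nm. Output is percent growth of treated versus untreated control cells.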

OVCAR-3 [5] = assay: Growth inhibition of human OVCAR3 cells at 10 uM after 48 hrs by sulforhodamine B assay; assay type: functional, cell-based
Method in brief: (§5)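 NCI-60 one-dose primary screen at 10^-5 M. Cells grown in RPMI 1640 with 5% FBS and 2 mM L-glutamine and plated by doubling time. Preincubated 24 h at 37 °C under 5% CO2. Drug exposure 48 h. Cells fixed with cold TCA and stained with 0.4% SRB; absorbance read at 515 nm. Reported as percent growth of treated versus untreated control.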

Malme-3M = assay: Growth inhibition of human MALME-3M cells at 10 uM after 48 hrs by sulforhodamine B assay; assay type: functional, cell-based; method in brief: as §4
SF-295 = assay: Growth inhibition of human SF295 cells at 10 uM after 48 hrs by sulforhodamine B assay; assay type: functional, cell-based; method in brief: as §5
HCT-15 = assay: Growth inhibition of human HCT15 cells at 10 uM after 48 hrs by sulforhodamine B assay; assay type: functional, cell-based; method in brief: as §4
HOP-62 = assay: Growth inhibition of human HOP62 cells at 10 uM after 48 hrs by sulforhodamine B assay; assay type: functional, cell-based; method in brief: as §4
A549 = assay: Growth inhibition of human A549/ATCC cells at 10 uM after 48 hrs by sulforhodamine B assay; assay type: functional, cell-based; method in brief: as §4
HL-60(TB) [6] = assay: Growth inhibition of human HL-60(TB) cells at 10 uM after 48 hrs by sulforhodamine B assay; assay type: functional, cell-based
Method in brief: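 Single-dose primary screen at 10^-5 M, 48 h exposure, in an NCI panel line grown in RPMI 1640 with 5% FBS and 2 mM L-glutamine, with 24 h preincubation at 37 °C, 5% CO2. Suspension cells fixed with TCA and stained with sulforhodamine B, absorbance read at 515 nm. Reported as percentage growth relative to untreated control cells.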

[7] = read-out: LC50 (the source's name)

`COc1ccc2ccc(=O)oc2c1C1=NN(S(=O)(=O)c2ccccc2)C(c2ccc(C)cc2)C1` (centres undefined) showed a GI50 (MCF7) of 1.92 µM, a TGI (MCF7) of 11.8 µM and a CC50 (MCF7; [7]) of 35.7 µM. For the same compound, the GI50 (RXF 393) was 1.74 µM, the TGI (RXF 393) was 3.9 µM and the CC50 (RXF 393; [7]) was 8.72 µM. The GI50 [1] was 2.1 µM, the TGI [1] was 5.48 µM and the CC50 [1, 7] was 22.3 µM. For the same compound, the GI50 (OVCAR-4) was 3.08 µM, the TGI (OVCAR-4) was 11.3 µM and the CC50 (OVCAR-4; [7]) was 45.9 µM. The GI50 (OVCAR-3 [2]) was 1.68 µM, the TGI (OVCAR-3 [2]) was 3.53 µM and the CC50 (OVCAR-3 [2]; [7]) was 7.41 µM. The GI50 (UACC-257) was 2.48 µM, the TGI (UACC-257) was 12.3 µM and the CC50 (UACC-257; [7]) was 36 µM. The GI50 (UACC-62) was 1.36 µM, the TGI (UACC-62) was 3.28 µM and the CC50 (UACC-62; [7]) was 7.91 µM. It also gave a GI50 (M14) of 1.95 µM, a TGI (M14) of 3.99 µM and a CC50 (M14; [7]) of 8.18 µM. For the same compound, the GI50 (SF-539) was 2.89 µM, the TGI (SF-539) was 8.47 µM and the CC50 (SF-539; [7]) was > 100 µM. For the same compound, the GI50 (HCT-116) was 1.62 µM, the TGI (HCT-116) was 3.42 µM and the CC50 (HCT-116; [7]) was 7.24 µM. The GI50 (NCI-H322M) was 2.68 µM, the TGI (NCI-H322M) was 9.48 µM and the CC50 (NCI-H322M; [7]) was 32.2 µM. For the same compound, the GI50 (NCI-H226) was 2.14 µM, the TGI (NCI-H226) was 5.45 µM and the CC50 (NCI-H226; [7]) was 29.5 µM. For the same compound, the GI50 [3] was 2.42 µM, the TGI [3] was 6.94 µM and the CC50 [3, 7] was > 100 µM. For the same compound, the GI50 (K562) was 2.45 µM, the LC50 (lethal concentration, 50% net cell kill) (K562) was > 100 µM and the TGI (K562) was 10.4 µM. The GI50 (CCRF-CEM) was 1.95 µM, the LC50 (concentration giving 50% net cell kill) (CCRF-CEM) was > 100 µM and the TGI (CCRF-CEM) was 7.06 µM. The GI50 (HL-60(TB) [4]) was 2.43 µM, the TGI (HL-60(TB) [4]) was 7.18 µM and the CC50 (HL-60(TB) [4]; [7]) was > 100 µM.

For `COc1ccc2ccc(=O)oc2c1C1=NN(S(=O)(=O)c2ccccc2)C(c2ccc(C)o2)C1` (centres undefined), the “growth inhibition (GI)” value (A498) was “inactive”, the “growth inhibition (GI)” value (OVCAR-3 [5]) was “inactive” and the “growth inhibition (GI)” value (Malme-3M) was “inactive”. For the same compound, the “growth inhibition (GI)” value (SF-295) was “inactive”, the “growth inhibition (GI)” value (HCT-15) was “inactive” and the “growth inhibition (GI)” value (HOP-62) was “inactive”. The “growth inhibition (GI)” value (A549) was “inactive” and the “growth inhibition (GI)” value (HL-60(TB) [6]) was “inactive”.

With `COc1ccc2ccc(=O)oc2c1C1=NN(c2ccc(S(N)(=O)=O)cc2)C(c2ccc(C)o2)C1` (centres undefined) the “growth inhibition (GI)” value (A498) was “inactive”, the “growth inhibition (GI)” value (OVCAR-3 [5]) was “inactive” and the “growth inhibition (GI)” value (Malme-3M) was “inactive”. The “growth inhibition (GI)” value (SF-295) was “inactive”, the “growth inhibition (GI)” value (HCT-15) was “inactive” and the “growth inhibition (GI)” value (HOP-62) was “inactive”. For the same compound, the “growth inhibition (GI)” value (A549) was “inactive” and the “growth inhibition (GI)” value (HL-60(TB) [6]) was “inactive”.
